# Results: paper PMC9545559 (International Journal of Cancer, 2022)
# Legend:
# Assay type in all cases: in vivo, human
# [1] = test system: patients with untreated locally advanced or metastatic PDAC; experiment: Phase II safety and adverse events; conditions: for patients with dose reduced due to occurrence of AEs: n = 24, combination ivaltinostat + gemcitabine + erlotinib; for Anemia, Number of patients (%) / Anorexia, Number of patients (%) / Fatigue, Number of patients (%) / Febrile neutropenia, Number of patients (%) / Neutropenia, Number of patients (%) / Pneumonia, Number of patients (%) / Thrombocytopenia, Number of patients (%): treatment-related
# Summary of the method: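 Patients on ivaltinostat 250 mg/m2 IV with gemcitabine 1000 mg/m2 IV (days 1, 8, 15) and erlotinib 100 mg/day orally, 28-day cycles. Vital signs, AEs, ADRs, serious AEs, ECG and clinical laboratory tests checked on days 1, 8 and 15 of each cycle. AEs graded by NCI CTCAE v4.0. Safety set: all patients given ≥1 dose.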
# [2] = test system: patients with untreated locally advanced or metastatic PDAC; experiment: Phase I 3 + 3 dose escalation; conditions: Level III: ivaltinostat 312.5 mg/m^2 + gemcitabine + erlotinib; four patients
# Summary of the method: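 3 + 3 escalation: ivaltinostat IV from 187.5 to 250 or 312.5 mg/m2, plus gemcitabine 1000 mg/m2 IV on days 1, 8, 15 and erlotinib 100 mg/day orally in 28-day cycles. DLT graded by NCI CTC v4.0: grade 4 neutropenia ≥6 days, grade 3/4 thrombocytopenia with bleeding, grade 3 neutropenia with fever >38.5°C, or drug-related nonhematologic grade 3/4 toxicity. MTD: ≤1 DLT per six-patient cohort.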
# [3] = Pharmacokinetic analysis of ivaltinostat in the phase I study; conditions: first day after single administration, mean
# [4] = 24 subjects, ivaltinostat + gemcitabine + erlotinib
compound,measurement,setting,value
"Nc1ccn([C@@H]2O[C@H](CO)[C@@H](O)C2(F)F)c(=O)n1 [gemcitabine, reference compound]",patients with dose reduced due to occurrence of AEs,[1],12.5%
CN(C)CCCNC(=O)/C(=C/CCCCC(=O)NO)COc1cccc2ccccc12 [ivaltinostat],dose-limiting toxicity (DLT),[2],"A DLT, febrile neutropenia grade 3"
same,drop-out of the study due to intolerable AEs,[1],no cases
same,subjects with ADRs of grade 3 or 4 severity,[1]; 15 of 24 subjects,62.5%
same,ADR: decreased appetite,[1]; 24 subjects,11 events
same,ADR: decreased platelet count,[1]; 24 subjects,15 events
same,ADR: nausea,[1]; 24 subjects,10 events
same,ADR: rash,[1]; 24 subjects,11 events
same,ADR: vomiting,[1]; 24 subjects,10 events
same,ADRs with grade 3 or 4 severity,[1]; 24 subjects,26 events
same,grade 5 (death) events,[1]; 24 subjects,no grade 5 (death) events
same,AEs reported,[1]; [4],218 events
same,adverse drug reactions (ADRs),[1]; [4],114 events
same,patients with dose reduced due to occurrence of AEs,[1],12.5%
same,treatment-related grade 3 or 4 anemia,"[1]; n = 24, text",16.7%
same,treatment-related grade 3 or 4 neutropenia,"[1]; n = 24, text",33.3%
same,treatment-related grade 3 or 4 thrombocytopenia,"[1]; n = 24, text",29.2%
same,"Anemia, Number of patients (%)",[1]; Grade 3 (n = 24),4 (16.7) patients (%)
same,"Anorexia, Number of patients (%)",[1]; Grade 3 (n = 24),2 (8.3) patients (%)
same,"Fatigue, Number of patients (%)",[1]; Grade 3 (n = 24),2 (8.3) patients (%)
same,"Febrile neutropenia, Number of patients (%)",[1]; Grade 3 (n = 24),2 (8.3) patients (%)
same,"Neutropenia, Number of patients (%)",[1]; Grade 3 (n = 24),3 (12.5) patients (%)
same,"Pneumonia, Number of patients (%)",[1]; Grade 3 (n = 24),0 patients (%)
same,"Thrombocytopenia, Number of patients (%)",[1]; Grade 3 (n = 24),4 (16.7) patients (%)
same,"Anemia, Number of patients (%)",[1]; Grade 4 (n = 24),0 patients (%)
same,"Anorexia, Number of patients (%)",[1]; Grade 4 (n = 24),0 patients (%)
same,"Fatigue, Number of patients (%)",[1]; Grade 4 (n = 24),0 patients (%)
same,"Febrile neutropenia, Number of patients (%)",[1]; Grade 4 (n = 24),0 patients (%)
same,"Neutropenia, Number of patients (%)",[1]; Grade 4 (n = 24),5 (20.8) patients (%)
same,"Pneumonia, Number of patients (%)",[1]; Grade 4 (n = 24),1 (4.2) patients (%)
same,"Thrombocytopenia, Number of patients (%)",[1]; Grade 4 (n = 24),3 (12.5) patients (%)
same,"Anemia, Number of patients (%)",[1]; Total grade 3 and 4 (n = 24),4 (16.7) patients (%)
same,"Anorexia, Number of patients (%)",[1]; Total grade 3 and 4 (n = 24),2 (8.3) patients (%)
same,"Fatigue, Number of patients (%)",[1]; Total grade 3 and 4 (n = 24),2 (8.3) patients (%)
same,"Febrile neutropenia, Number of patients (%)",[1]; Total grade 3 and 4 (n = 24),2 (8.3) patients (%)
same,"Neutropenia, Number of patients (%)",[1]; Total grade 3 and 4 (n = 24),8 (33.3) patients (%)
same,"Pneumonia, Number of patients (%)",[1]; Total grade 3 and 4 (n = 24),1 (4.2) patients (%)
same,"Thrombocytopenia, Number of patients (%)",[1]; Total grade 3 and 4 (n = 24),7 (29.2) patients (%)
same,Cmax,"[3]; 187.5 mg/m^2 iv, n=3",9553 ng/mL
same,Terminal half-life,"[3]; 187.5 mg/m^2 iv, n=3",7.3 h
same,Cmax,"[3]; 250 mg/m^2 iv, n=3",8062 ng/mL
same,Terminal half-life,"[3]; 250 mg/m^2 iv, n=3",5.7 h
same,Cmax,"[3]; 312.5 mg/m^2 iv, n=4",12 782 ng/mL
same,Terminal half-life,"[3]; 312.5 mg/m^2 iv, n=4",6.6 h
"C#Cc1cccc(Nc2ncnc3cc(OCCOC)c(OCCOC)cc23)c1 [erlotinib, reference compound]",patients with dose reduced due to occurrence of AEs,[1],no patient received a reduced dose
